Measurements from the M2OR odorant receptor database.

What was measured:
Conditions in all cases: stereoisomer not certain
UniProt A2ATE5 = target: T1, UniProt A2ATE5
T1 sequence (whole entry): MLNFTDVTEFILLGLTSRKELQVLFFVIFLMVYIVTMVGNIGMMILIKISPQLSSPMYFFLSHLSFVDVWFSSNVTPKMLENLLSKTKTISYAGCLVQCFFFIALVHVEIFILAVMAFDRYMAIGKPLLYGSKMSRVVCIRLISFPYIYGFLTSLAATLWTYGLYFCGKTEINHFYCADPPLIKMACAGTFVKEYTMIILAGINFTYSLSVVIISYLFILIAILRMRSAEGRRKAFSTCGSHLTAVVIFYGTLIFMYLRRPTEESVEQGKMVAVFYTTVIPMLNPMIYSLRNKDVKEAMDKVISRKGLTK
Summary of the method: (§1)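 Assay methods differ from source to source, frequently being transient luciferase assays in mammalian cell lines. For each receptor–molecule pair, the label responsive (active) applies when the original authors judged the measured signal statistically different from baseline, and non-responsive (inactive) applies otherwise.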

UniProt A2AVB0 = target: T2, UniProt A2AVB0
T2 sequence (whole entry): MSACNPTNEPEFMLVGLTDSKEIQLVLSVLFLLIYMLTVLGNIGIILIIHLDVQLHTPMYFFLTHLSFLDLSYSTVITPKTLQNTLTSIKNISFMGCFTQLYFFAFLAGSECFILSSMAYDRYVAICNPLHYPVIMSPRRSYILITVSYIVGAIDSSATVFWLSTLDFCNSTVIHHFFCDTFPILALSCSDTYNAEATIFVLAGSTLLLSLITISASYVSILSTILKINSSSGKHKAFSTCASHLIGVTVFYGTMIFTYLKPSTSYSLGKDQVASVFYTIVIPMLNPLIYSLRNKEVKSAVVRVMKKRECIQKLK
Summary of the method: as §1

UniProt E1BM68 = target: T3, UniProt E1BM68
T3 sequence (whole entry): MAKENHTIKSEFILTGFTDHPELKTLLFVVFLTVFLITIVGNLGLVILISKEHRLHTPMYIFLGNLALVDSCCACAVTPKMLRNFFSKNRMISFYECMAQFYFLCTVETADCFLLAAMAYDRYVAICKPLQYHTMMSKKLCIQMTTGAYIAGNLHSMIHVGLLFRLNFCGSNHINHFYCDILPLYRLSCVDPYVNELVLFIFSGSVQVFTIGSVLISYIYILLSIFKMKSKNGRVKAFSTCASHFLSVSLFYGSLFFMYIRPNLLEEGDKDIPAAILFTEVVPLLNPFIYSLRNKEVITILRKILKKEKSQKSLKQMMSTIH
Summary of the method: as §1

UniProt E9PVX1 = target: T4, UniProt E9PVX1
T4 sequence (whole entry): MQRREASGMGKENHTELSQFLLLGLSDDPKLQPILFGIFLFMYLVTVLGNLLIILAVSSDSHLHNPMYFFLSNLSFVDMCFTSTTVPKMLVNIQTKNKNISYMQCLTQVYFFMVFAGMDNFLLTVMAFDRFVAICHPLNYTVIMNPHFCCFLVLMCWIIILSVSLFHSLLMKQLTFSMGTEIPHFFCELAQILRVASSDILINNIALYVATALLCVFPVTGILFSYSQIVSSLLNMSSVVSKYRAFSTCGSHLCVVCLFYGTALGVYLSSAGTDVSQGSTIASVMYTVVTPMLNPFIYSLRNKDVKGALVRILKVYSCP
Summary of the method: as §1

UniProt E9PZ66 = target: T5, UniProt E9PZ66
T5 sequence (whole entry): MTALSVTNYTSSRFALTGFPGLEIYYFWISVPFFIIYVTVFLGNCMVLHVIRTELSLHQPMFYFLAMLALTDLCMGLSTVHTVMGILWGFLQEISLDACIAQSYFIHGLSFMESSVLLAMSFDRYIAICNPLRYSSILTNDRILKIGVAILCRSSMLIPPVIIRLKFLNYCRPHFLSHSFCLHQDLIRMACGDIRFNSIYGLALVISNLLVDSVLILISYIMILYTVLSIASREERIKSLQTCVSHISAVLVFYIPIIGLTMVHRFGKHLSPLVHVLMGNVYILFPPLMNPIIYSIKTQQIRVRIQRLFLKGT
Summary of the method: as §1

UniProt E9Q4X7 = target: T6, UniProt E9Q4X7
T6 sequence (whole entry): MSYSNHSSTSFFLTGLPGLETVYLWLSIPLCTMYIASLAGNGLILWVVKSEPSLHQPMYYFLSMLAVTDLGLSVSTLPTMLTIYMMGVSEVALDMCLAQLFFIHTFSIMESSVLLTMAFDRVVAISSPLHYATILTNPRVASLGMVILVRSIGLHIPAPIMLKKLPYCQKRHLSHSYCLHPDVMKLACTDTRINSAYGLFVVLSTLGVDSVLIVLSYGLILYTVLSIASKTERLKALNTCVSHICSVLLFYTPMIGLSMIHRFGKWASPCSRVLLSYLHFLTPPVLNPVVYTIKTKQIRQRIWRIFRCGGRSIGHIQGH
Summary of the method: as §1

UniProt E9Q546 = target: T7, UniProt E9Q546
T7 sequence (whole entry): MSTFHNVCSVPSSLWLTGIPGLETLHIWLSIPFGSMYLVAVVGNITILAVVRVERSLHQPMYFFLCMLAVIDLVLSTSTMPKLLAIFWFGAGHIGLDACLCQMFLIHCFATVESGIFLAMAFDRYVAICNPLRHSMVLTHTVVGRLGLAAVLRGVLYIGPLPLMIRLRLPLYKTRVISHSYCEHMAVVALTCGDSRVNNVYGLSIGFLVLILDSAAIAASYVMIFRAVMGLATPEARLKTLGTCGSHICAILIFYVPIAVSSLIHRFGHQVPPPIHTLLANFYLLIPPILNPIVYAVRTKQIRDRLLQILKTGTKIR
Summary of the method: as §1

UniProt E9Q6Z7 = target: T8, UniProt E9Q6Z7
T8 sequence (whole entry): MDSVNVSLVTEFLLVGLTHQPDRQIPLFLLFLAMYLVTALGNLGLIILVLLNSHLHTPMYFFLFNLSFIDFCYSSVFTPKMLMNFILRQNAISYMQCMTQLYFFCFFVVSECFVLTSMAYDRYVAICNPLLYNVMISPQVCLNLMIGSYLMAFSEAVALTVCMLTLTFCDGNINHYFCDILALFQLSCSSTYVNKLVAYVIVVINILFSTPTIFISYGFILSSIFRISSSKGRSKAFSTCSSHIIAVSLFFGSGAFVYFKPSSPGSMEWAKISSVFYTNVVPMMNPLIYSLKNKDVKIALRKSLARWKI
Summary of the method: as §1

UniProt E9QAT7 = target: T9, UniProt E9QAT7
T9 sequence (whole entry): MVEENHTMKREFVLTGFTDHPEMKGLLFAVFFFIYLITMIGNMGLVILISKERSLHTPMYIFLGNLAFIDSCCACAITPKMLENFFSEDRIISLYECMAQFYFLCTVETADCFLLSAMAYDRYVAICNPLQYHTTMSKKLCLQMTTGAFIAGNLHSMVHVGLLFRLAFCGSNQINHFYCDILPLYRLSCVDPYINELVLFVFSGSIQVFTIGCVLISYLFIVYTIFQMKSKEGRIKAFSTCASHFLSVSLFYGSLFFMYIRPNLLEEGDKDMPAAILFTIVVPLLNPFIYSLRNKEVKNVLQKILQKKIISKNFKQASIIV
Summary of the method: as §1

UniProt E9PXN3 = target: T10, UniProt E9PXN3
T10 sequence (whole entry): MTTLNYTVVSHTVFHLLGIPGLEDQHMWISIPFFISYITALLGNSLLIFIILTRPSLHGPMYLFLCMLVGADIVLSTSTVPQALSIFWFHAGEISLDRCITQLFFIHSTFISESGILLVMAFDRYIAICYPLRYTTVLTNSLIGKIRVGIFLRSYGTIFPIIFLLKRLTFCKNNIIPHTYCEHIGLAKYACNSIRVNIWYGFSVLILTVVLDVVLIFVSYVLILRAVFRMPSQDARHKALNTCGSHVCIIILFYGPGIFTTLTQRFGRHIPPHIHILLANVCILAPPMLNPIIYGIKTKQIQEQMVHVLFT
Summary of the method: as §1

UniProt A2AVB5 = target: T11, UniProt A2AVB5
T11 sequence (whole entry): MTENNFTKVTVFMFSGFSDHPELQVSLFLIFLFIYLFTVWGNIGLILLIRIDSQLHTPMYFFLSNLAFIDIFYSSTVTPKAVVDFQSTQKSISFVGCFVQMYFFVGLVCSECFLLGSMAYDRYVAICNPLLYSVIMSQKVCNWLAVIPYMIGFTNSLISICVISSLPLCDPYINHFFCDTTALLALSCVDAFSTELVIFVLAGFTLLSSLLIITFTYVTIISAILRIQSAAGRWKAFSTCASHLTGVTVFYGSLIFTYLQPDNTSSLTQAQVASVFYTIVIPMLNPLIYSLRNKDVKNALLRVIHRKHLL
Summary of the method: as §1

UniProt B2RVX8 = target: T12, UniProt B2RVX8
T12 sequence (whole entry): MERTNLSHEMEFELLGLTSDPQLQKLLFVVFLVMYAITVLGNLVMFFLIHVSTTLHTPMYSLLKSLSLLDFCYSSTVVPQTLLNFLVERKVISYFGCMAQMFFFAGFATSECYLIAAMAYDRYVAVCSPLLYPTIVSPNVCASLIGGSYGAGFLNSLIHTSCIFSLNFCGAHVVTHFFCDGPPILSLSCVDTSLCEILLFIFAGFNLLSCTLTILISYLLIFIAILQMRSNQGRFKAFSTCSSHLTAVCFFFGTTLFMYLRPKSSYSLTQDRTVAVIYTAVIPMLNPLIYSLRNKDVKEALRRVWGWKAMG
Summary of the method: as §1

UniProt K7N609 = target: T13, UniProt K7N609
T13 sequence (whole entry): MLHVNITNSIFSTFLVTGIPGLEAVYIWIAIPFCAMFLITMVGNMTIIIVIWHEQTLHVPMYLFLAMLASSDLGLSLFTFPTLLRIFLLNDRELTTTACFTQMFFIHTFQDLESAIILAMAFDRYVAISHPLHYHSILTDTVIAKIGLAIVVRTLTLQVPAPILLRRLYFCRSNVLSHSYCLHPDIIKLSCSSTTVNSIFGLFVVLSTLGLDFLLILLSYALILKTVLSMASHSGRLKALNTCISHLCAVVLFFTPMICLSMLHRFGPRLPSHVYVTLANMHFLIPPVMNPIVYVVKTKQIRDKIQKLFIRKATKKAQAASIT
Summary of the method: as §1

Compound | odorant receptor agonist call (UniProt A2ATE5) | odorant receptor agonist call (UniProt A2AVB0) | odorant receptor agonist call (UniProt E1BM68) | odorant receptor agonist call (UniProt E9PVX1) | odorant receptor agonist call (UniProt E9PZ66) | odorant receptor agonist call (UniProt E9Q4X7) | odorant receptor agonist call (UniProt E9Q546) | odorant receptor agonist call (UniProt E9Q6Z7) | odorant receptor agonist call (UniProt E9QAT7) | odorant receptor agonist call (UniProt E9PXN3) | odorant receptor agonist call (UniProt A2AVB5) | odorant receptor agonist call (UniProt B2RVX8) | odorant receptor agonist call (UniProt K7N609)
CCc1ncc(C)nc1CC | inactive | inactive | active | inactive | inactive | inactive | inactive | inactive | active |  |  |  | 
CC1(C)CC(=O)CC(=O)C1 | inactive | inactive |  | inactive | inactive | inactive | inactive | inactive |  |  |  |  | 
CCCCCCCCCCCO | inactive | inactive |  | inactive | inactive | inactive | inactive | inactive |  | inactive |  |  | 
CCCCCOC(=O)CCCCC | inactive | inactive |  | inactive | inactive | inactive | inactive | inactive |  |  | inactive | inactive | inactive
O=C(OCc1ccccc1)c1ccccc1O | inactive | inactive |  | inactive | inactive | inactive | inactive | inactive |  |  |  |  | 
CCCCCC(=Cc1ccccc1)C(OC)OC | inactive | inactive |  | inactive | inactive | inactive | inactive | inactive |  |  |  |  | 
Cc1ccccc1OC(=O)C(C)C | inactive | inactive |  | inactive | inactive | inactive | inactive | inactive |  |  |  |  | 
C=CC(=C)CCC=C(C)C | inactive | inactive |  | inactive | inactive | inactive | inactive | inactive |  |  |  |  | 
CNc1ccccc1C(=O)OC | inactive | inactive |  | inactive | inactive | inactive | inactive | inactive |  |  |  |  | 
